Experimental data as given in ChEMBL document CHEMBL5113395, “Azetidin-2-one-based small molecules as dual hHDAC6/HDAC8 inhibitors: Investigation of their mechanism of action and impact of dual inhibition profile on cell viability” (Eur J Med Chem, 2022).
The source made the active and inactive calls. No cut-off for these calls is given here.

What was measured:
Histone deacetylase 1 [1] = target: T1, Histone deacetylase 1 (Homo sapiens, UniProt Q13547); experiment: Inhibition of recombinant human full length C-terminal FLAG/His-tagged HDAC1 expressed in Sf9 insect cells using ZMAL (Z-(Ac)Lys-AMC as substrate at 1 uM measured after 90 mins by fluorescence plate reader analysis relative to control
[2] = target: T2, Protein deacetylase HDAC6 (Homo sapiens, UniProt Q9UBN7); experiment: Inhibition of recombinant human full length N-terminal GST-tagged HDAC6 expressed in Sf9 cells using ZMAL (Z-(Ac)Lys-AMC as substrate measured after 90 mins by fluorescence plate reader analysis
T2 sequence (Q9UBN7 whole entry): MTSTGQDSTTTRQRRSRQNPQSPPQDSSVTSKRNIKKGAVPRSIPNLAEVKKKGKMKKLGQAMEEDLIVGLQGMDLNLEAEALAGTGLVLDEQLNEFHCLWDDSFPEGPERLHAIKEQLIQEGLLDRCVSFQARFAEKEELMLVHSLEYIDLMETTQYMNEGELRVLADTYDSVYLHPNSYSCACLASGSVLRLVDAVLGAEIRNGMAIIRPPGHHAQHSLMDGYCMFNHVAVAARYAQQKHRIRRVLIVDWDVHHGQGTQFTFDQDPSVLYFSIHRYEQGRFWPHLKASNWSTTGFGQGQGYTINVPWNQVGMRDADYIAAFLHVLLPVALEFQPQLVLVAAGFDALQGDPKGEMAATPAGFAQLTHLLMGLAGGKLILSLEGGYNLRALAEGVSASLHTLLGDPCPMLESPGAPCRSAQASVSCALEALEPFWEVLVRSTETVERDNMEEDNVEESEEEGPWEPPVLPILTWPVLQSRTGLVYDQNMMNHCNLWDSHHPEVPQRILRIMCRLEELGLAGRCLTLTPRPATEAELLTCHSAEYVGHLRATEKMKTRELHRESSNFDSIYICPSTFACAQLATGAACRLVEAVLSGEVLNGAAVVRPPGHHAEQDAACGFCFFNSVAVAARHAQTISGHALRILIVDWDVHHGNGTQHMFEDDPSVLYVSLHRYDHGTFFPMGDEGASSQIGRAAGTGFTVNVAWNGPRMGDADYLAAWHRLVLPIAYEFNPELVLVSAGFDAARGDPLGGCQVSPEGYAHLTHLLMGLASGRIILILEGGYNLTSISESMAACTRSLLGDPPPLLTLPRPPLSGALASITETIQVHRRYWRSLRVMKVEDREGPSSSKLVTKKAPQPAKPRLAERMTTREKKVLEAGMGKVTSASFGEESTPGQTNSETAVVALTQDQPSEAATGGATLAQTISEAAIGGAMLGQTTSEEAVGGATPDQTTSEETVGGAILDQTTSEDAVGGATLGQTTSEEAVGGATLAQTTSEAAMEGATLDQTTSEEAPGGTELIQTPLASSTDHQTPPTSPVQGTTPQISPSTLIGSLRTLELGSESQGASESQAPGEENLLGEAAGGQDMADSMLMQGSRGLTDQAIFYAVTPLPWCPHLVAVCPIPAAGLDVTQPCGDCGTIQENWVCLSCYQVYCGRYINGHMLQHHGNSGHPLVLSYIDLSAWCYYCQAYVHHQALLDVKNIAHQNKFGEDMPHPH

Histone deacetylase 1 [3] = target: T1, Histone deacetylase 1; experiment: Inhibition of recombinant human full length C-terminal FLAG/His-tagged HDAC1 expressed in Sf9 insect cells using ZMAL (Z-(Ac)Lys-AMC as substrate at 50 uM measured after 90 mins by fluorescence plate reader analysis relative to control
Histone deacetylase 1 [4] = target: T1, Histone deacetylase 1; experiment: Inhibition of recombinant human full length C-terminal FLAG/His-tagged HDAC1 expressed in Sf9 insect cells using ZMAL (Z-(Ac)Lys-AMC as substrate at 10 uM measured after 90 mins by fluorescence plate reader analysis relative to control
[5] = target: T3, Protein deacetylase HDAC6 (Homo sapiens) (UniProt Q9UBN7); experiment: Inhibition of recombinant human full length N-terminal GST-tagged HDAC6 expressed in Sf9 cells using ZMAL (Z-(Ac)Lys-AMC as substrate at 50 uM measured after 90 mins by fluorescence plate reader analysis relative to control
T3 sequence (whole entry): T2 sequence (Q9UBN7 whole entry)

[6] = target: T3, Protein deacetylase HDAC6 (Homo sapiens); experiment: Inhibition of recombinant human full length N-terminal GST-tagged HDAC6 expressed in Sf9 cells using ZMAL (Z-(Ac)Lys-AMC as substrate at 10 uM measured after 90 mins by fluorescence plate reader analysis relative to control
[7] = target: T3, Protein deacetylase HDAC6 (Homo sapiens); experiment: Inhibition of recombinant human full length N-terminal GST-tagged HDAC6 expressed in Sf9 cells using ZMAL (Z-(Ac)Lys-AMC as substrate at 1 uM measured after 90 mins by fluorescence plate reader analysis relative to control
[8] = Cytotoxicity against mouse NIH3T3 cells assessed as inhibition of cell growth by neutral red uptake assay
Histone deacetylase 1 [9] = target: T1, Histone deacetylase 1; experiment: Inhibition of recombinant human full length C-terminal FLAG/His-tagged HDAC1 expressed in Sf9 insect cells using ZMAL (Z-(Ac)Lys-AMC as substrate measured after 90 mins by fluorescence plate reader analysis
HCT-116 = experiment: Antiproliferation activity against human HCT-116 cells assessed as reduction in cell viability at 5 to 50 uM measured after 48 hrs by MTT assay; format: functional, cell-based; settings: dose 5-50 µM
How it was run: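 HCT116 cells in DMEM with 10% heat-inactivated FBS were seeded at 3×10^4 cells/well and treated in triplicate at 1, 5, 10 and 50 µM for 24 and 48 h. MTT at 0.5 mg/mL was added for 3 h, formazan was dissolved in DMSO, and absorbance was read at 570 nm.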

U-937 = experiment: Antiproliferation activity against human U-937 cells assessed as reduction in cell viability at 5 to 50 uM measured after 48 hrs by CCK-8 assay; format: functional, cell-based; settings: dose 5-50 µM
How it was run: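 U937 cells were exposed in triplicate to 1, 5, 10 and 50 µM for 24 and 48 h. CCK-8 (WST-8) reagent was then added, with 3 h further incubation at 37 °C, and absorbance was read at 450 nm to give viability.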

[10] = target: T4, Histone deacetylase 8 (Homo sapiens) (UniProt Q9BY41); experiment: Inhibition of recombinant human HDAC8 using FLUOR DE LYS as substrate preincubated for 15 mins followed by substrate addition at 50 uM measured after 1 hrs by fluorescence plate reader analysis relative to control; settings: time 75.0 min
T4 sequence (whole entry): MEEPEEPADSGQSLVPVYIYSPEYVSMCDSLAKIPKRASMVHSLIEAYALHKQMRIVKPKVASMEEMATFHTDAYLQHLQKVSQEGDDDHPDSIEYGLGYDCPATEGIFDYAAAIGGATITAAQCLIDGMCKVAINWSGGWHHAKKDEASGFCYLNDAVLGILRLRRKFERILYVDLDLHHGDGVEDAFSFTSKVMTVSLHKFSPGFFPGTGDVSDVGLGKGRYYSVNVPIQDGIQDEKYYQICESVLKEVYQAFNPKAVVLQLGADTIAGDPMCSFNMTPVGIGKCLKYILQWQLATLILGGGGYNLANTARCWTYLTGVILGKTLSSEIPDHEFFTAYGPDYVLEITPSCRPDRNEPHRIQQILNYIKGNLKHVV
How it was run: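 Kit recombinant human HDAC8 (0.45 U/reaction) was preincubated 15 min with compound (0.5% DMSO; DMSO-only control). Fluor de Lys substrate was then added at 50 µM final and the reaction ran 1 h at 30 °C. It was quenched with 2 µM TSA in Developer II for a further 1 h at 30 °C, and fluorescence read at ex 370/em 450 nm. IC50 came from nonlinear dose–response fitting.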

T1 sequence (Q13547 whole entry): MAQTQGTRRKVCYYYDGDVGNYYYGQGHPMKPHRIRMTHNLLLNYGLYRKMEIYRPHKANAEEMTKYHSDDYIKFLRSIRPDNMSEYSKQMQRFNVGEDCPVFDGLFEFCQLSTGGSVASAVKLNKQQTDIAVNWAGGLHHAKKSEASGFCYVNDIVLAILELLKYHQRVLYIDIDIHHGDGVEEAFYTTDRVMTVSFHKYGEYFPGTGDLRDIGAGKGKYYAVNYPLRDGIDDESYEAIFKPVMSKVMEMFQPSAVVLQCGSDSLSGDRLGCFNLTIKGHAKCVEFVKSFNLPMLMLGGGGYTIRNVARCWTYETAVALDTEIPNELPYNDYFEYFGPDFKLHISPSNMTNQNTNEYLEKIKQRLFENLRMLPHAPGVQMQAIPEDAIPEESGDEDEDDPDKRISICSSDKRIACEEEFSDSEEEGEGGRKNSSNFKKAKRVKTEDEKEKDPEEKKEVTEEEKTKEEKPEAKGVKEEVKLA

| SMILES | inhibition (Histone deacetylase 1 [1]) | IC50 [2] | inhibition (Histone deacetylase 1 [3]) | inhibition (Histone deacetylase 1 [4]) | IC50 (Histone deacetylase 1 [9]) | also measured |
| --- | --- | --- | --- | --- | --- | --- |
| O=C(NO)c1ccc(/C=C/C(=O)N2CCC(N3C(=O)[C@H](c4ccccc4)[C@H]3c3ccccc3)CC2)cc1 (racemic) | 49.7% | 130 nM | 100% | 90.1% |  |  |
| O=C(Cc1ccc(NC(=O)N2CCC(N3C(=O)[C@H](c4ccccc4)[C@H]3c3ccccc3)CC2)cc1)NO (racemic) | 23.6% |  | 82.7% | 53.3% |  | inhibition [5]: 103%; inhibition [6]: 94.2%; inhibition [7]: 60.2% |
| Cc1cccc(C2CC(=O)N2C2CCN(C(=O)NCc3ccc(C(=O)NO)cc3)CC2)c1 (racemic) |  | 399 nM |  |  | 3.1 µM | CC50 [8]: 100 µM |
| O=C(/C=C/c1ccc(C(=O)N2CCC(N3C(=O)[C@H](c4ccccc4)[C@H]3c3ccccc3)CC2)cc1)NO (racemic) | 61% | 168 nM | 97.3% | 93.4% |  |  |
| COc1ccc(Cn2ccc3ccc(C(=O)NO)cc32)cc1 |  |  |  |  |  | Activity (HCT-116): Active; Activity (U-937): Active |
| O=C(CCCCCCC(=O)Nc1ccccc1)NO |  |  |  |  |  | Activity (HCT-116): Active; Activity (U-937): Active |
| O=C(NO)c1ccc(CCC(=O)N2CCC(N3C(=O)[C@H](c4ccccc4)[C@H]3c3ccccc3)CC2)cc1 (racemic) | 17.2% |  | 83.6% | 48.7% |  | inhibition [5]: 102%; inhibition [6]: 97.1%; inhibition [7]: 69.7% |
| O=C(NO)c1ccc(CC(=O)N2CCC(N3C(=O)[C@H](c4ccccc4)[C@H]3c3ccccc3)CC2)cc1 (racemic) |  | 121 nM |  |  | 5.14 µM | CC50 [8]: 48 µM |
| O=C(CCc1ccc(C(=O)N2CCC(N3C(=O)[C@H](c4ccccc4)[C@H]3c3ccccc3)CC2)cc1)NO (racemic) | 22.3% |  | 89.5% | 66.4% |  | inhibition [5]: 98.4%; inhibition [6]: 85.7%; inhibition [7]: 35.9% |
| O=C(NO)c1ccc(CNC(=O)N2CCC(N3C(=O)CC3c3cccc(Cl)c3)CC2)cc1 (racemic) |  | 270 nM |  |  | 15.1 µM |  |
| O=C(NO)c1ccc(NC(=O)N2CCC(N3C(=O)[C@H](c4ccccc4)[C@H]3c3ccccc3)CC2)cc1 (racemic) |  | 203 nM |  |  | 1.27 µM |  |
| O=C(NO)c1ccc(COC(=O)N2CCC(N3CC(c4ccccc4)(c4ccccc4)C3=O)CC2)cc1 |  | 18.5 nM |  |  | 4.1 µM | inhibition [10]: 13%; CC50 [8]: 80 µM |
